Results: PubChem BioAssay AID624010 (Broad Institute, 2012)

Molecular target: Scavenger receptor class B member 1 (Mus musculus) (UniProt Q61009)
Experiment: inhibition of C384S mSR-BI lipid uptake – cell-based, C384S mutant, scintillation, dry powder, mechanism study for SR-BI HDL uptake inhibitor project, dose response (AID 624010)
Conditions: CHO ldlA C384S mSR-BI, [3H]CE-HDL uptake
Method in brief: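 material = CHO cells without LDL receptor, expressing C384S mutant mouse SR-BI | buffer or medium = F12K medium, 0.5% BSA (fatty-acid-free), 0.5% DMSO | also added = [3H]CE-HDL | times = 1 h compound preincubation, then 2 h HDL uptake, 37 °C | technique = scintillation counting of [3H] label | benchmarks = unlabeled HDL excess (40-fold) and no-compound wells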

Scavenger receptor class B member 1 (Mus musculus), sequence (Q61009 whole entry C384S): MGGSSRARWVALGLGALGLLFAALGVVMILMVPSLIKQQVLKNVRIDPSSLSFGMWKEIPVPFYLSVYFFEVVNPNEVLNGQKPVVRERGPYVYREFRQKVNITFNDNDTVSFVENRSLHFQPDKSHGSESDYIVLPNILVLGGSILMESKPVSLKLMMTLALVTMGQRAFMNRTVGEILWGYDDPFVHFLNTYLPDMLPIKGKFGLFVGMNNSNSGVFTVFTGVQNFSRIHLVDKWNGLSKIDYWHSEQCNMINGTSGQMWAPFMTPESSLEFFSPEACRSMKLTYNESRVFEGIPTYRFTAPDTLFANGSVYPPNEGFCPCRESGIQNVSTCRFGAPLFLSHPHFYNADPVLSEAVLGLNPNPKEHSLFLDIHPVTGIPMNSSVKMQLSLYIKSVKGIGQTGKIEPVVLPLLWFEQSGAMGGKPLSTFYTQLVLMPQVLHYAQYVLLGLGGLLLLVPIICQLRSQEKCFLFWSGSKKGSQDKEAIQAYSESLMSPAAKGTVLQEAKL

With CC(C)NC(=O)Nc1ccc2c(c1)C(=O)N([C@H](C)CO)C[C@@H](C)[C@H](CN(C)S(=O)(=O)c1ccc(Cl)cc1)O2 the AC50 was 500 nM.
